Measured values reported in article PMC4005387 (MedChemComm, 2014).

Key:
[1] = target: KIX H602C (Mus musculus, UniProt P45481, H602C); assay: LC-MS analysis of labelling of KIX H602C by disulphide fragments; assay type: binding
Outline: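 Tethering reactions of KIX H602C with ten hit disulphide fragments from the FP screen were run at increasing β-ME stringency to compare relative affinities. Mass spectrometry gave the percent of protein carrying each fragment through the disulphide.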

[2] = target: KIX N627C / fluorescently-labeled MLL peptide (Mus musculus, UniProt P45481, N627C); conditions: fragment covalently associated with KIX N627C; cited from earlier work
Chain of KIX N627C / fluorescently-labeled MLL peptide (P45481 586-665 N627C limits assumed): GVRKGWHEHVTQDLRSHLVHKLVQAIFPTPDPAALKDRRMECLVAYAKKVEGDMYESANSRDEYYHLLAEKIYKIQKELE

[3] = target: KIX N627C mutant (Mus musculus, UniProt P45481, N627C); assay: LC-MS Tethering: labelling of KIX N627C by disulphide fragment; assay type: binding; conditions: 5 mM BME, 250 μM fragment
Chain of KIX N627C mutant (P45481 586-665 N627C limits assumed): as above

Chain of KIX H602C (P45481 586-665 H602C limits assumed): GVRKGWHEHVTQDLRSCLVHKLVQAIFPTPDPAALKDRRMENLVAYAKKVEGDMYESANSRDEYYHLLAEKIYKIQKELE

SMILES	percent labelling of KIX ([1]; 5 mM β-ME, KIX H602C, MS)	DR50 (concentration at which 50% of the KIX H602C mutant is bound by the fragment) ([1]; LC-MS dose-response, result in words)	inhibition of MLL binding [2]	percent of KIX N627C mutant labelled [3] [%]
CC(=O)Nc1ccc(Cl)c(NC(=O)NCCSSCCN(C)C)c1 [3D4]	~ 70%	lower with the fragment 3D4 than 6D11		
COc1ccc2cc([C@H](C)C(=O)NCCSSCCN)ccc2c1 [1C11]			effective inhibitors of MLL binding	
CN(C)CCSSCCC(=O)N1CCC(O)(c2ccc(Cl)c(C(F)(F)F)c2)CC1 [1A10]			effective inhibitors of MLL binding	82
